Experiment [1] relates to Staphylococcus aureus. The experiment is described as follows: Antimicrobial activity against Panton-valentine leucocidin-positive community-acquired methicillin-resistant Staphylococcus aureus NRS192 infected in human THP-1 cells assessed as bacterial count per mg of cell protein at low extracellular compound concentration after 24 hrs. The experiment is classed as functional. The method in brief:
(§1)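 THP-1 human macrophages infected with S. aureus (postphagocytosis inoculum 1.5 × 10^6 to 3.0 × 10^6 CFU/mg cell protein), then incubated 24 h with increasing extracellular antibiotic concentrations. Change in log10 CFU/mg cell protein from the postphagocytosis inoculum, n = 3. Hill function fitted on log-transformed data. Low-concentration value (E0) and high-concentration value (Emax) are extrapolated. Where a pH is given, concentrations are expressed as multiples of the broth MIC at that pH.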

The test system of experiment [2] is Staphylococcus aureus. Briefly: Bacteriostatic activity against Panton-valentine leucocidin-positive community-acquired methicillin-resistant Staphylococcus aureus STA 44 infected in human THP-1 cells assessed as change in bacterial count after 24 hrs at pH 5.5. It is filed as functional. The method in brief: (§2)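 THP-1 macrophages infected as described previously, with a postphagocytosis inoculum of 1.5 × 10⁶ to 3.0 × 10⁶ CFU/mg cell protein. Cells were exposed 24 h to increasing extracellular antibiotic concentrations. Response is the change in log10 CFU/mg protein from the inoculum (n = 3), fitted to a Hill function. E0 and Emax were extrapolated to infinitely low and high concentrations. EC50 and static concentration (graphical interpolation) are expressed as multiples of the broth MIC at pH 5.5 or 7.4.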

The subject of experiment [3] is Staphylococcus aureus. Briefly: Antimicrobial activity against Panton-valentine leucocidin-positive community-acquired methicillin-resistant Staphylococcus aureus STA 228 infected in human THP-1 cells assessed as change in bacterial count after 24 hrs at pH 5.5. It is filed as functional, organism-based. The settings on record: STA 228, THP-1, 24 h. The method in brief: as §1

The subject of experiment [4] is Staphylococcus aureus. Briefly: Antimicrobial activity against Panton-valentine leucocidin-positive community-acquired methicillin-resistant Staphylococcus aureus isolate MEH2225605 infected in human THP-1 cells assessed as change in bacterial count after 24 hrs at pH 5.5. The experiment is classed as functional, organism-based. The settings on record: isolate MEH2225605, THP-1, 24 h. An outline of the steps:
as §1

Experiment [5] has as its system Staphylococcus aureus. The experiment is described as follows: Bacteriostatic activity against hospital-acquired vancomycin-intermediate Staphylococcus aureus NRS18 infected in human THP-1 cells assessed as change in bacterial count after 24 hrs at pH 5.5. It is filed as functional. The method in brief: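 Human THP-1 macrophage-like cells were infected with S. aureus; the post-phagocytosis inoculum was 1.5 × 10^6 to 3.0 × 10^6 CFU/mg cell protein. Cells were exposed 24 h to increasing extracellular drug levels. Change in log10 CFU/mg protein from the inoculum was fitted to a Hill function (n = 3). Static concentration was read by graphical interpolation, as a multiple of the pH 5.5 broth MIC.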

Experiment [6] deals with Staphylococcus aureus. The experiment is described as follows: Antimicrobial activity against Panton-valentine leucocidin-positive community-acquired methicillin-resistant Staphylococcus aureus NRS192 infected in human THP-1 cells assessed as change in bacterial count after 24 hrs at pH 5.5. The settings on record: NRS192, THP-1, 24 h. The experiment is classed as functional, organism-based. An outline of the steps:
as §1

In experiment [7] the test system is Staphylococcus aureus. The experiment is described as follows: Antimicrobial activity against methicillin-susceptible Staphylococcus aureus NRS52 infected in human THP-1 cells assessed as bacterial count per mg of cell protein at high extracellular compound concentration after 24 hrs at pH 5.5. It is filed as functional. An outline of the steps: (§3)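 Human THP-1 macrophage-like cells were infected with S. aureus to a postphagocytosis inoculum of 1.5 × 10^6 to 3.0 × 10^6 CFU/mg cell protein. Cells were then exposed 24 h to increasing extracellular antibiotic concentrations. Response was the log10 CFU change per mg protein from the postphagocytosis inoculum, n = 3. A Hill function was fitted on log-transformed axes. E0 and Emax were extrapolated to infinitely low and high concentrations. Cs was read by graphical interpolation. Concentrations were expressed as multiples of the broth MIC at pH 5.5 or pH 7.4.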

For experiment [8], the system named is Staphylococcus aureus. The experiment is described as follows: Antimicrobial activity against methicillin-susceptible Staphylococcus aureus NRS52 infected in human THP-1 cells assessed as change in bacterial count after 24 hrs at pH 5.5. The settings on record: NRS52, THP-1, 24 h. The experiment is classed as functional, organism-based. An outline of the steps: as §2

Experiment [9] deals with Staphylococcus aureus. The experiment is described as follows: Antimicrobial activity against hospital-acquired vancomycin-intermediate Staphylococcus aureus NRS18 infected in human THP-1 cells assessed as bacterial count per mg of cell protein at low extracellular compound concentration after 24 hrs at pH 5.5. The experiment is classed as functional. The method in brief:
as §3

The subject of experiment [10] is Staphylococcus aureus. The experiment is described as follows: Antimicrobial activity against methicillin-susceptible Staphylococcus aureus NRS52 infected in human THP-1 cells assessed as change in bacterial count after 24 hrs at pH 7.4. The experiment is classed as functional, organism-based. The following applies: NRS52, THP-1, 24 h. The method in brief:
as §2

In experiment [11] the test system is Staphylococcus aureus. The experiment is described as follows: Bacteriostatic activity against methicillin-susceptible Staphylococcus aureus NRS52 infected in human THP-1 cells assessed as change in bacterial count after 24 hrs at pH 7.4. The experiment is classed as functional. The method in brief:
as §3

Experiment [12] deals with Staphylococcus aureus. The experiment is described as follows: Antimicrobial activity against hospital-acquired vancomycin-resistant Staphylococcus aureus VRS1 infected in human THP-1 cells assessed as change in bacterial count after 24 hrs at pH 7.4. It is filed as functional, cell-based. The settings on record: VRS1, THP-1, 24 h. The method in brief: as §2
The test system of experiment [13] is Staphylococcus aureus. The experiment is described as follows: Antimicrobial activity against Panton-valentine leucocidin-positive community-acquired methicillin-resistant Staphylococcus aureus N4042228 infected in human THP-1 cells assessed as change in bacterial count after 24 hrs at pH 7.4. The experiment is classed as functional, organism-based. The following applies: N4042228, THP-1, 24 h. An outline of the steps:
as §1

Experiment [14] concerns Staphylococcus aureus. The experiment is described as follows: Antimicrobial activity against Panton-valentine leucocidin-positive community-acquired methicillin-resistant Staphylococcus aureus STA 228 infected in human THP-1 cells assessed as change in bacterial count after 24 hrs at pH 7.4. The experiment is classed as functional, organism-based. The following applies: STA 228, THP-1, 24 h. An outline of the steps:
as §1

Experiment [15] has as its system Staphylococcus aureus. The experiment is described as follows: Antimicrobial activity against methicillin-susceptible Staphylococcus aureus ATCC 25923 infected in human keratinocytes assessed as bacterial count per mg of cell protein at high extracellular compound concentration after 24 hrs. It is filed as functional. The method in brief: (§4)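 Primary human skin keratinocytes were grown in defined keratinocyte serum-free medium and infected with S. aureus to 1.5 × 10^6 to 3.0 × 10^6 CFU/mg cell protein. Cells were exposed 24 h to increasing extracellular concentrations. Response was the log10 CFU change from the postphagocytosis inoculum, fitted by a Hill equation with slope 1. Cs is the concentration giving CFU equal to the original inoculum, found by graphical interpolation.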

The subject of experiment [16] is Staphylococcus aureus. Briefly: Bacteriostatic activity against methicillin-susceptible Staphylococcus aureus ATCC 25923 infected in human keratinocytes assessed as change in bacterial count after 24 hrs. The experiment is classed as functional. An outline of the steps: as §4
The subject of experiment [17] is Staphylococcus aureus. Briefly: Antimicrobial activity against methicillin-resistant Staphylococcus aureus ATCC 33591 infected in human keratinocytes assessed as bacterial count per mg of cell protein at low extracellular compound concentration after 24 hrs. The experiment is classed as functional. The method in brief:
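Primary human skin keratinocytes were grown in defined keratinocyte serum-free medium, infected with a postphagocytosis inoculum of 1.5 × 10⁶ to 3.0 × 10⁶ CFU/mg cell protein, then exposed 24 h to increasing extracellular antibiotic concentrations. Change in log10 CFU/mg protein from the inoculum was fitted to a Hill equation with slope 1. E0 and Emax were extrapolated to infinitely low and high concentrations, in total drug mg/liter.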

For experiment [18], the system named is Staphylococcus aureus. Briefly: Antimicrobial activity against methicillin-susceptible Staphylococcus aureus ATCC 11632 infected in human THP-1 cells assessed as change in bacterial count after 24 hrs. The following applies: ATCC 11632, THP-1, 24 h. It is filed as functional, organism-based. The method in brief: as §2
Experiment [19] concerns Staphylococcus aureus. The experiment is described as follows: Antimicrobial activity against hospital-acquired methicillin-resistant Staphylococcus aureus […] infected in human THP-1 cells assessed as bacterial count per mg of cell protein at low extracellular compound concentration after 24 hrs. The experiment is classed as functional. An outline of the steps:
as §2

Experiment [20] deals with Staphylococcus aureus. The experiment is described as follows: Antimicrobial activity against hospital-acquired methicillin-resistant Staphylococcus aureus […] infected in human THP-1 cells assessed as change in bacterial count after 24 hrs. It is filed as functional, organism-based. The following applies: THP-1, 24 h. The method in brief: as §2

Experimental findings from ChEMBL document CHEMBL1649438, “Activities of ceftobiprole and other cephalosporins against extracellular and intracellular (THP-1 macrophages and keratinocytes) forms of methicillin-susceptible and methicillin-resistant Staphylococcus aureus” (Antimicrob Agents Chemother, 2009) are described below.

In brackets after ≈: the same amount, converted by molar mass.

With `Nc1nc(/C(=N/O)C(=O)N[C@@H]2C(=O)N3C(C(=O)O)=C(/C=C4\CCN([C@@H]5CCNC5)C4=O)CS[C@H]23)ns1` [CEFTOBIPROLE], the log10cfu is 2.68 with Staphylococcus aureus [1]; 1.04 in the experiment with Staphylococcus aureus [7]; 2.63 in the experiment with Staphylococcus aureus [9]; -0.94 with Staphylococcus aureus [15]; 2.04 in the experiment on Staphylococcus aureus [17]; 2.46 in the experiment on Staphylococcus aureus [19]. Besides, the Activity stood at 1.45 × MIC with Staphylococcus aureus [2], 1.97 × MIC in the experiment with Staphylococcus aureus [5], 0.6 ×MIC with Staphylococcus aureus [11] and 0.91 mg/L with Staphylococcus aureus [16]. The EC50 with Staphylococcus aureus [3] was determined as 0.54 × MIC; in the experiment with Staphylococcus aureus [4] it was 0.54 × MIC; in the experiment with Staphylococcus aureus [6], 0.54 × MIC; in the experiment on Staphylococcus aureus [8], 0.41 × MIC; in the experiment with Staphylococcus aureus [10], 0.2 ×MIC; with Staphylococcus aureus [12], 0.28 ×MIC. In addition, the EC50 amounted to 0.33 ×MIC in the experiment with Staphylococcus aureus [13], 0.33 ×MIC in the experiment on Staphylococcus aureus [14], 0.205 µg/mL (≈ 0.383 µM) in the experiment with Staphylococcus aureus [18] and 0.73 µg/mL (≈ 1.37 µM) in the experiment on Staphylococcus aureus [20].
